# Source: PubChem BioAssay (several laboratories)
# Apaf1 inhib: blocks human Apaf-1 apoptosome activity; O14727; reconstituted apoptosome caspase-3 activity, DEVD-Rh110 fluorescence; inhibition, % at 20 µM; 330,000 tested, 0.71% active; AID 489030; active means inhibition of at least 40% at 20 µM;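 further: plate controls were DMSO wells for no effect and DEVD-CHO caspase inhibitor wells for full effect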
#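 Material: reconstituted apoptosome with Apaf-1, cytochrome c, caspase-9, procaspase-3, dATP. Technique: Rh110 fluorescence intensity. Buffer or medium: pH 7.5 Hepes buffer with CHAPS, BSA, DTT. Times: 30 min plus 50 min, RT.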
# GSTO1 counter: GSTO1 inhibition, counter-screen for RBBP9 inhibitors; P78417; recombinant GSTO1, activity-based probe fluorescence polarization; inhibition, % at 5.96 µM; 300,000 tested, 1.1% active; AID 1974;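 active means inhibition above the campaign mean inhibition plus 3 SD, cut at about 35% in these data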;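 further: 0% = GSTO1-1 with DMSO and 100% = wells lacking GSTO1-1 enzyme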
# Target sequence (P78417 whole entry, looked up): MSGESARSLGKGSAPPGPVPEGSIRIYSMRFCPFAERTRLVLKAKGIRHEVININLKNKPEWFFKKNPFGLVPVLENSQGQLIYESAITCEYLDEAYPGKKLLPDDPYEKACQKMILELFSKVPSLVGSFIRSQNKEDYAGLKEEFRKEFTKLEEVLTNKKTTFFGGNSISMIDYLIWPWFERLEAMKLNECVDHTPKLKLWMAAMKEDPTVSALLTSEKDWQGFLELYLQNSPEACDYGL
# TDP2 absorb: blocks human TDP2 phosphodiesterase activity. O95551. recombinant TDP2, T5PNP hydrolysis, p-nitrophenol absorbance 415 nm. inhibition, % at 12.8 µM. 370,000 tested, 0.34% active;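 active means inhibition above the mean of all tested compounds plus 3 SD, set per campaign, cut at about 25% in these data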;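 further: 0% = DMSO with enzyme and 100% = buffer with substrate but no TDP2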
#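 Evaluation: % inhibition relative to enzyme-containing and enzyme-free wells. Material: recombinant human TDP2. Benchmarks: enzyme-free and DMSO wells. Timing: enzyme reaction with compound for 2 h at 37 °C. Compound dosing: 12.8 µM only. Measured by: p-Nitrophenol epi absorbance. Reagent: T5PNP substrate at 5 mM, a TopII-DNA adduct mimic. Replication: single well per compound.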
# PP1 counter: PP1-alpha (human) inhibition in PP5 counter-screen. P62136. purified PP1alpha, OMFP fluorescence. inhibition, % at 6.7 µM. 320,000 tested, 0.9% active. AID 2235;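 active means inhibition above the mean inhibition of all tested compounds plus 3 SD, computed separately for each screening campaign, cut at about 15% in these data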
# Target sequence (P62136 whole entry, looked up): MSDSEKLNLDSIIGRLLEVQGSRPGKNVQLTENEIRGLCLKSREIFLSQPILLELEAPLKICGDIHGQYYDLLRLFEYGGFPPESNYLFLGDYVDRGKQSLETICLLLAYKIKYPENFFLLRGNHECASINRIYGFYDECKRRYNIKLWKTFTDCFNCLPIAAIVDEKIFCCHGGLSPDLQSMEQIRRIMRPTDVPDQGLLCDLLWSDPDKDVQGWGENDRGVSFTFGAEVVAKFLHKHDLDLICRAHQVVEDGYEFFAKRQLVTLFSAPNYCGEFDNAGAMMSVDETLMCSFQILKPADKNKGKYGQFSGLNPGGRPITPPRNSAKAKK
# PP5 inh: PP5 (human) phosphatase inhibition | purified PP5c, OMFP substrate fluorescence | inhibition, % at 6.7 µM | 320,000 tested, 0.18% active;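 active means inhibition above the campaign's mean inhibition across all tested compounds plus 3 SD, cut at about 9.5% in these data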;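 further: 0% = DMSO only and 100% = 100 µM cantharidin control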
# An asterisk follows results filed as active; nt = no result given. Shown are actives, neighbours in structure and some others; about 2.1% of the full set was active somewhere.
SMILES,Apaf1 inhib,GSTO1 counter,TDP2 absorb,PP1 counter,PP5 inh
Cc1cccc(NC(=O)CNC(=O)CCc2nc3sc4c(c3c(=O)[nH]2)CCCC4)c1C,8,28,-9,-1,-1
C#CCOCCOCCOCCNc1nc(N2CCN(C(=O)[C@H]([C@@H](C)CC)n3cc([C@@H](N)CC(C)C)nn3)CC2)nc(N2CCN(C(=O)[C@H](Cc3cc4ccccc4[nH]3)n3cc([C@@H](N)C(C)CC)nn3)CC2)n1 (some centres undefined),30,nt,nt,nt,nt
O=C1[C@@H](CCc2ccccc2)[C@@H]2c3cc4ccccc4cc3C=NN2[C@@H]2c3cc4ccccc4cc3C=NN12,nt,nt,-2,nt,nt
CC(C)Nc1ccc(C(CC(N)=O)NC(=O)Cc2ccc(Br)cc2)cc1[N+](=O)[O-] (centres undefined),-3,-6,6,1,-5
O=C(N1CCOCC1)N1CC[C@H]2[C@H](CCCN2Cc2cc(F)cc(F)c2)C1,nt,nt,-11,nt,nt
CCCc1cc(NC(=O)COC(=O)c2ccc(O)cc2O)n(-c2ccccc2)n1,-4,nt,2,nt,nt
CCOC(=O)c1c(N)sc2c1CCC1C(=O)N(C3CCCCC3)C(=O)C21 (centres undefined),24,-2,-1,15*,3
O=C(Nc1ccccc1N1CCN(C(=O)c2ccc(Cl)cc2)CC1)c1ccc(Br)cc1,19,-5,4,16*,2
CCC(Oc1ccc2c(=O)c(-c3ccccc3OC)coc2c1)C(=O)OCc1ccccc1 (centres undefined),nt,-6,-1,17*,0
COc1ccc(Cn2ccc3ccc(-c4ccc5ccn(C(=O)c6ccccc6C)c5c4)cc32)cc1,nt,nt,4,nt,nt
CC(=O)Nc1ccc(OCCC[n+]2ccccc2)cc1,0,-27,-3,-1,-1
CCCCCCCCN1C(=O)[C@@H](CC(=O)NCCCN2CCCC2=O)C[C@@]2(C(=O)OC)C1=C[C@H](COCc1ccccc1)O[C@@H]2C,nt,nt,-10,nt,nt
Cc1ccccc1NC(=O)OCCN1CCCC12CCC(c1ccccc1)CC2 (centres undefined),nt,nt,-6,nt,nt
CCCCC(=O)NNC(=S)NC(=O)c1ccc(C)cc1,16,-6,1,-3,0
Cc1ccc(C)c(OCCC(=O)N2CCN(S(=O)(=O)c3cc(F)ccc3F)CC2)c1,22,nt,5,-2,3
Nc1[nH]c(C(=O)c2ccccc2)c(-c2ccccn2)c1C(=O)c1c[nH]c2ccc(F)cc12,nt,nt,0,nt,nt
CC(C)(C)c1ccc(NC(=O)C(=O)C2C(=O)Nc3ccccc32)cc1 (centres undefined),2,3,9,0,1
CC(=O)Nc1ccc(S(=O)(=O)Nc2ccc3c(c2)CCC3)cc1,11,35*,13,1,3
O=C(Nc1ccc(F)cc1)Nc1nnc(Cc2ccccc2)s1,21,-4,4,17*,0
Cc1cc(=O)[nH]c(SCC(=O)Nc2ccc(F)c(F)c2)n1,nt,nt,-3,nt,nt
O=C(Nc1ccccc1)Nc1c(-c2ccccc2)nc2ncccn12,nt,nt,11,nt,nt
Cc1ccc(Cn2nnc3c(=O)[nH]c(C4CCN(S(=O)(=O)c5ccc(S(=O)(=O)NC6CC6)cc5)CC4)nc32)cc1,29,-37,-9,17*,5
CCOc1cc(C(c2c(C)[nH][nH]c2=O)c2c(C)[nH][nH]c2=O)ccc1O,32,46*,18,-5,0
Cc1csc2nc(O)c(C(=O)NCc3ccc4c(c3)OCO4)c(=O)n12,14,-1,10,17*,-2
Cc1ccc(-c2nnc3n2N=C(c2ccc(-c4ccccc4)cc2)CS3)cc1,nt,nt,-11,nt,nt
SMILES,Apaf1 inhib,GSTO1 counter,TDP2 absorb,PP1 counter,PP5 inh
N#Cc1cccc(N=Cc2c(O)ccc3ccccc23)c1,11,38*,1,-4,0
NS(=O)(=O)c1ccc(N=C2C(=O)Nc3ccccc32)cc1,1,2,-2,16*,0
CN1Cc2nnn(Cc3ccccc3)c2-c2cc(F)ccc2S1(=O)=O,nt,nt,3,nt,nt
C=CCn1c(N)c(C(=O)Nc2cccc(C)c2)c2nc3ccccc3nc21,48*,17,2,3,5
COc1ccc([N+](=O)[O-])cc1NC(=O)CCS(=O)(=O)c1ccc(Br)cc1,-111,-10,-4,17*,5
O=C(CSc1nc2ccccc2nc1N1CCCCC1)N1CCN(C(c2ccccc2)c2ccc(Cl)cc2)CC1 (centres undefined),nt,nt,-2,nt,nt
COc1ccc(/C=C/c2ccc3cccc(O)c3n2)cc1Br,8,8,-3,17*,-1
CC(C)c1cc(Nc2cccc(O)c2)cc(C(C)C)c1O,16,42*,nt,-1,4
COC(=O)c1sc(N2C(=O)C(O)=C(C(=O)c3ccc(C)o3)C2c2ccc(F)cc2)nc1C (centres undefined),-4,-20,3,17*,4
CCOc1ccc(NC(=O)CN(C)C(=O)c2ccccc2OCc2cccc(C)c2)cc1OCC,46*,nt,0,1,3
CN(C)C(=O)CN1CCN(C(=O)CCl)CC1,-10,61*,19,-1,1
C#CCOCCOCCOCCNc1nc(N2CCN(C(=O)[C@H](CCCCN)n3cc([C@@H](N)CO)nn3)CC2)nc(N2CCN(C(=O)[C@H](Cc3cc4ccccc4[nH]3)n3cc([C@@H](N)Cc4ccc(O)cc4)nn3)CC2)n1,55*,15,nt,7,3
COC(=O)c1ccc2c(c1)C(C)(C)C(/C=C/c1ccc(O)cc1)=[N+]2C,12,-205,-6,17*,7
Cc1cc2nc3c(=O)n(CCc4ccccc4)c(=O)[nH]c3nc2cc1N,10,37*,1,-4,-6
COc1cccc(NC(=O)n2ccc3ccc(-c4ccc5cc[nH]c5c4)cc32)c1,nt,nt,7,nt,nt
Cc1ccc(S(=O)(=O)Nc2ccc(N(C)C)cc2)cc1,8,7,-2,4,3
COc1ccc(/C=C/C(=O)NC(=S)NCc2ccccc2)cc1OC,-9,-9,2,16*,0
CCNc1ccc(Br)cc(C(=O)/C=C/c2c(Cl)cccc2Cl)c1=O,33,37*,nt,3,1
C[C@H]1[C@@H](N(C)Cc2ccccc2)CC[C@@]23CCCN2C(=O)CCC[C@@H]13,nt,nt,-4,nt,nt
CCn1c(SCC(=O)Nc2nc3ccc(C)cc3s2)nc2c(c1=O)SC(C)C2 (centres undefined),20,-8,nt,16*,-3
Cc1sc2ncnc(NCCCN3CCCC3=O)c2c1C,-8,37*,5,0,1
COc1ccc(-n2ncc3c(N4CCN(c5cc(C)ccc5C)CC4)ncnc32)cc1,3,1,0,17*,3
O=S(=O)(Nc1cccc(-c2ccc(N3CCCCCC3)nn2)c1)c1ccc(C(F)(F)F)cc1,17,-18,-6,17*,3
CN1C2=N[C@@H](c3cccc(C(F)(F)F)c3)CC(=O)N2/C(=C\c2ccccc2)[C@H]1c1ccccc1,nt,nt,0,nt,nt
O=[N+]([O-])c1ccc(O)c(/C=N/n2cnc3ccccc32)c1,-7,11,-5,-1,1
O=C(NCc1ccc(F)cc1)c1cc(C2CCCCN2C(=O)CCCc2ccccc2)on1 (centres undefined),nt,nt,0,nt,nt
